Article PMC10629916 (Journal of Food and Drug Analysis, 2023)

Assays:
[1] = Stability test of the 2 analytes in rat plasma; assay type: in vitro ADME
How it was run: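 Rat plasma QC samples at low, middle and high levels were assayed in triplicate. They were MeOH-precipitated (1:3), spun at 4500 rpm and 4 °C for 10 min, dried and redissolved in MeOH. The processed samples were held in the autosampler for 12 h and then quantified by UPLC-MS/MS against oxacillin internal standard. Samples counted as stable if bias was within ±15% of nominal.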

[2] = assay type: in vivo, Male Wistar Rats; details: male, Wistar, rat, plasma, po, 800 mg/kg
How it was run: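 Male Wistar rats (200–250 g) dosed orally with the prescription extract at 800 mg/kg. Plasma was stored at −80 °C, then precipitated with MeOH (1:3). Analysis was by UPLC-MS/MS MRM with oxacillin as internal standard. Parameters came from noncompartmental analysis, reported as mean ± SD.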

[3] = Normal temperature (auto-sampler 12 h), nominal conc 15.62 ng/mL
[4] = Normal temperature (auto-sampler 12 h), nominal conc 31.25 ng/mL
[5] = −80 (storage at −80 °C), nominal conc 15.62 ng/mL
[6] = −80 (storage at −80 °C), nominal conc 31.25 ng/mL
[7] = −80 FT (three freeze–thaw cycles), nominal conc 15.62 ng/mL
[8] = −80 FT (three freeze–thaw cycles), nominal conc 31.25 ng/mL

C[C@@H]1O[C@@H](OC[C@H]2O[C@@H](Oc3cc(O)c4c(c3)O[C@H](c3ccc(O)cc3)CC4=O)[C@H](O)[C@@H](O)[C@@H]2O)[C@H](O)[C@H](O)[C@H]1O [Narirutin]
Accuracy (RE, %) [1, 3]: 11.32% | Observed [1, 3]: 17.94 ± 0.15 | Accuracy (RE, %) [1, 4]: −2.84% | Observed [1, 4]: 31.04 ± 0.22 | Accuracy (RE, %) ([1]; −80 (storage at −80 °C), nominal conc 0.48 ng/mL): −1.48% | Accuracy (RE, %) [1, 5]: 9.87% | Observed [1, 5]: 17.94 ± 0.15 | Accuracy (RE, %) [1, 6]: −3.53% | Observed [1, 6]: 31.04 ± 0.22 | Accuracy (RE, %) ([1]; −80 FT (three freeze–thaw cycles), nominal conc 0.48 ng/mL): −3.82% | Accuracy (RE, %) [1, 7]: 12.58% | Observed [1, 7]: 17.94 ± 0.15 | Accuracy (RE, %) [1, 8]: −3.1% | Observed [1, 8]: 31.04 ± 0.22 | AUC(0-inf) [2]: 20.2 ± 11.9 ng·h/mL | AUC(0-t) [2]: 11 ± 5.91 ng·h/mL | Cmax [2]: 3.29 ± 1.63 ng/mL | MRT inf [2]: 8.22 ± 2.65 h | Tmax [2]: 1.01 ± 1.22 h | half-life [2]: 286 ± 106 min
